Experimental findings from ChEMBL document CHEMBL3091343, “Nicotinamide phosphoribosyltransferase inhibitors, design, preparation, and structure-activity relationship” (J Med Chem, 2013) are described below.

In data set [1] the test system is MCF7. The data set can be described thus: Cytotoxicity against human MCF-7 cells assessed as growth inhibition after 72 hrs by WST-1 assay. Type of data set: functional, cell-based. The conditions noted are these: MCF7, 72 h.
In the next data set the test system is Plasma. The data set is described as follows: Metabolic stability in mouse plasma assessed as compound hydrolysis. Type of data set: ADME, cell-free.
Data set [2] concerns A2780. The data set is described as follows: Cytotoxicity against human A2780 cells assessed as growth inhibition after 72 hrs by WST-1 assay. The conditions noted are these: A2780, 72 h. Type of data set: functional, cell-based.
Data set [3] is described as follows: AUC in NMRI mouse at 50 mg/kg, iv. Type of data set: ADME, organism-based. Also noted: dose 50 mg/kg, route intravenous. The following applies: plasma. In short, it runs like this: (§1)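 Mouse PK after a single i.v. dose. Plasma proteins were precipitated with acetonitrile containing internal standard (3:1 v/v). Samples were analysed by UPLC-MS/MS on a C18 column at 40°C with an acetonitrile–0.05% formic acid gradient, using positive electrospray MRM. Parameters were derived by non-compartmental analysis.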

Data set [4] in a line: Clearance in NMRI mouse at 50 mg/kg, iv. Type of data set: ADME, organism-based. The arrangement: dose 50 mg/kg, route intravenous. The conditions noted are these: in vivo. In short, it runs like this: as §1
The nature of data set [5]: Apparent volume of distribution in NMRI mouse at 50 mg/kg, iv. The conditions noted are these: in vivo, read-out: Vz. Type of data set: ADME, organism-based. The arrangement: dose 50 mg/kg, route intravenous. In short, it runs like this: as §1
Data set [6] is described as follows: Cmax in NMRI mouse at 50 mg/kg, iv. Also noted: dose 50 mg/kg, route intravenous. The conditions noted are these: in vivo. Type of data set: ADME, organism-based. In short, it runs like this: as §1
A short description of data set [7]: Tmax in NMRI mouse at 50 mg/kg, iv. Type of data set: ADME, organism-based. The arrangement: dose 50 mg/kg, route intravenous. The conditions noted are these: in vivo. In short, it runs like this: as §1
A short description of data set [8]: Half life in NMRI mouse at 50 mg/kg, iv. Type of data set: ADME, organism-based. The arrangement: dose 50 mg/kg, route intravenous. The conditions noted are these: in vivo. In short, it runs like this:
as §1

Data set [9] can be described thus: Toxicity in ip dosed NMRI mouse assessed as blood cell count administered as bid for 5 days. Type of data set: organism-based. The conditions noted are these: in vivo.
Data set [10] is described as follows: Toxicity in ip dosed NMRI mouse assessed as body weight loss administered as bid for 5 days. Type of data set: organism-based. The following applies: in vivo.
Data set [11] concerns the target Nicotinamide phosphoribosyltransferase (Homo sapiens, UniProt P43490). The data set is described as follows: Inhibition of NAMPT in human HepG2 cells using [14C]-nicotinamide/PRPP as substrate assessed as formation of [14C]-nicotinamide mononucleotide after 1 hr by liquid scintillation counting analysis. Type of data set: cell-based.
Data set [12] deals with HCT-116. The data set is described as follows: Resistance factor, ratio of IC50 for APO866-resistant human HCT116 cells to IC50 for human HCT116 cells. Type of data set: functional.
The test system of data set [13] is HCT-116. The data set can be described thus: Cytotoxicity against APO866-resistant human HCT116 cells assessed as growth inhibition after 72 hrs by WST-1 assay. Type of data set: functional, cell-based. The following applies: HCT-116, 72 h.
Data set [14] has as its system HCT-116. The data set can be described thus: Cytotoxicity against human HCT116 cells assessed as growth inhibition after 72 hrs by WST-1 assay. The conditions noted are these: HCT-116, 72 h. Type of data set: functional, cell-based.
Data set [15] deals with Mus musculus. The data set can be described thus: Toxicity in human A2780 cells xenografted NMRI/nude mouse containing small tumors assessed as effect on body weight at 0.63 to 2.5 mg/kg, ip bid administered for 5 days measured at day 14 relative to vehicle-treated control. Type of data set: organism-based. Also noted: dose 0.63-2.5 mg/kg, route intraperitoneal. The conditions noted are these: in vivo, 120 h.

The subject of data set [16] is Mus musculus. The data set can be described thus: Toxicity in human A2780 cells xenografted NMRI/nude mouse containing large tumors assessed as effect on body weight at 3 mg/kg, ip bid administered for 10 days. The following applies: in vivo.
For data set [17], the system named is Mus musculus. The data set is described as follows: Toxicity in human A2780 cells xenografted NMRI/nude mouse containing large tumors assessed as effect on body weight at 5 to 10 mg/kg, ip bid administered for 10 days measured during compound administration. The conditions noted are these: in vivo, 240 h.
Data set [18] deals with Mus musculus. The data set can be described thus: Toxicity in human A2780 cells xenografted NMRI/nude mouse containing small tumors assessed as effect on body weight at 15 mg/kg, ip bid administered for 5 days measured at day 14 relative to vehicle-treated control. Type of data set: organism-based. The arrangement: dose 15 mg/kg, route intraperitoneal. The conditions noted are these: in vivo, 120 h.

In data set [19] the test system is A2780. The data set can be described thus: Antitumor activity against human A2780 cells xenografted in NMRI/nude mouse assessed as tumor growth inhibition at 15 mg/kg, ip bid administered for 5 days measured at day 14 relative to vehicle-treated control. Type of data set: functional. The conditions noted are these: route intraperitoneal.
Data set [20] can be described thus: AUC in NMRI mouse at 20 mg/kg, iv. Type of data set: ADME, organism-based. The arrangement: dose 20 mg/kg, route intravenous. The conditions noted are these: plasma. The gist of the method:
as §1

Data set [21] in a line: Clearance in NMRI mouse at 20 mg/kg, iv. Type of data set: ADME, organism-based. Also noted: dose 20 mg/kg, route intravenous. The conditions noted are these: in vivo. In short, it runs like this:
as §1

The nature of data set [22]: Apparent volume of distribution in NMRI mouse at 20 mg/kg, iv. Type of data set: ADME, organism-based. The following applies: in vivo, read-out: Vz. Also noted: dose 20 mg/kg, route intravenous. The gist of the method:
as §1

Data set [23] is described as follows: Cmax in NMRI mouse at 20 mg/kg, iv. The conditions noted are these: in vivo. The arrangement: dose 20 mg/kg, route intravenous. Type of data set: ADME, organism-based. In short, it runs like this:
as §1

Data set [24] is described as follows: Tmax in NMRI mouse at 20 mg/kg, iv. Type of data set: ADME, organism-based. The arrangement: dose 20 mg/kg, route intravenous. The conditions noted are these: in vivo. The gist of the method:
as §1

A short description of data set [25]: Half life in NMRI mouse at 20 mg/kg, iv. Type of data set: ADME, organism-based. Also noted: dose 20 mg/kg, route intravenous. The conditions noted are these: in vivo. The gist of the method: as §1
In the next data set the test system is SK-OV-3. The data set can be described thus: Cytotoxicity against human SKOV3 cells by clonogenic assay. Type of data set: functional, cell-based.
Data set [26] in a line: Cytotoxicity against human NYH cells by clonogenic assay. Type of data set: functional, cell-based.
Another data set relates to PC-3. The data set is described as follows: Cytotoxicity against human PC3 cells by clonogenic assay. Type of data set: functional, cell-based.
In the next data set the test system is A-431. The data set is described as follows: Cytotoxicity against human A431 cells by clonogenic assay. Type of data set: functional, cell-based.
Data set [27] relates to MCF7. The data set is described as follows: cells. The conditions noted are these: Homo sapiens.
The test system of data set [28] is A2780. The data set is described as follows: cells. The following applies: Homo sapiens.

Chain of Nicotinamide phosphoribosyltransferase (P43490 whole entry): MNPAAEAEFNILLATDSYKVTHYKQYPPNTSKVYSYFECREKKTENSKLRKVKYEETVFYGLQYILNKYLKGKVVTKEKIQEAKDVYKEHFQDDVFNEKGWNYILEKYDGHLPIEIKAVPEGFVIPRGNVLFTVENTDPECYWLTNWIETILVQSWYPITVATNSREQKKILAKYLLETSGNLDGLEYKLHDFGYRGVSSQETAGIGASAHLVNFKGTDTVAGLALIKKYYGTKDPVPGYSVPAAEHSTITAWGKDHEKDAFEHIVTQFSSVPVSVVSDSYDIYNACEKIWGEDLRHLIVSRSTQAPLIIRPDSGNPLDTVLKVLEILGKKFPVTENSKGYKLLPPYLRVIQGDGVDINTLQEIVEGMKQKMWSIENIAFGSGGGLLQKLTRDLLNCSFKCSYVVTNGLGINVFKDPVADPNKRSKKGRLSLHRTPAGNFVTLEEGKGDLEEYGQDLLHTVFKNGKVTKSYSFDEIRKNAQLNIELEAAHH

With `N#C/N=C(\NCCCCC[C@H](Cc1ccccc1)C(=O)NOC1CCCCC1)Nc1ccncc1`, the half-inhibitory concentration (IC50) was 1.7 nM in the data set with MCF7 [1] and 0.22 nM with A2780 [2]. Moreover, the Stability result with Plasma is “Unstable”.

Turning to `N#C/N=C(\NCCCCC[C@@H](Cc1ccccc1)C(=O)NOC1CCCCC1)Nc1ccncc1`, the half-maximal inhibitory concentration (IC50) in the data set on MCF7 [1] turned out to be 5.3 nM; in the data set on A2780 [2], 0.32 nM. Further, the Stability result with Plasma was “Unstable”.

In data set [3], `O=C(NCCCCCCS(=O)(=O)N(OCCN1CCOCC1)C1CCCCC1)Nc1ccncc1` showed an AUC of 7020 ng·h/mL. Moreover, the clearance in data set [4] is 118 mL/min/kg. The Vd in data set [5] was 4.6 L/kg. This compound also had a Cmax in data set [6] of 14800 ng/mL. In addition, the Tmax in data set [7] came out at 4.8 min. Further, in data set [8], the half-life was 27 min. Further, the MTD at 120 h in data set [9] and in data set [10] was less than 10 mg/kg in each case. Also, the IC50 in data set [11] is 49 nM; with HCT-116 [13], greater than 5000 nM; in the data set with HCT-116 [14], 5.3 nM; in the data set with MCF7 [1], 0.05 nM; in the data set on A2780 [2], 0.25 nM. In addition, in the data set on HCT-116 [12], the “Ratio IC50” value was 128.

`N#CNC(=Nc1ccncc1)NCCCCCCS(=O)(=O)N(OCCN1CCOCC1)C1CCCCC1`: the Activity entry is recorded as “Non-toxic” with Mus musculus [15], “Non-toxic” with Mus musculus [16] and “Toxic” in the data set with Mus musculus [17]. In data set [3], the exposure (AUC) was 10200 ng·h/mL. This compound gave a clearance in data set [4] of 81.8 mL/min/kg. Moreover, the Vd in data set [5] worked out at 1.28 L/kg. The same compound displayed a Cmax in [6] of 14100 ng/mL. In data set [7], the Tmax came out at 4.8 min. For the same compound, in data set [8], the half-life was 10.8 min. In addition, the MTD at 120 h in data set [9] and in data set [10] was less than 10 mg/kg in each case. For the same compound, the IC50 in [11] is 0.3 nM.

Consider `O=C1C(=O)C(Nc2ccncc2)C1NCCCCCCS(=O)(=O)N(OCCN1CCOCC1)C1CCCCC1` (stereo not given), for which the AUC in [3] was determined as 12500 ng·h/mL. This compound had a clearance in data set [4] of 66.6 mL/min/kg. The Vd in data set [5] was 1.2 L/kg. In [6], this compound displayed a Cmax of 33500 ng/mL. For the same compound, in [7], the Tmax came to 4.98 min. Besides, in data set [8], the half-life is 12.6 min. In addition, the MTD at 120 h in data set [9] and in data set [10] was less than 10 mg/kg in each case. Further, the “Ratio IC50” value in the data set on HCT-116 [12] stood at 128. For the same compound, the IC50 in the data set on HCT-116 [13] was greater than 5000 nM; in the data set with HCT-116 [14] it was 39 nM; in the data set on MCF7 [1], 9 nM; in the data set on A2780 [2], 0.49 nM.

Consider `O=C(/C=C/c1cccnc1)NCCCCC1CCN(C(=O)c2ccccc2)CC1` [DAPORINAD], for which the Activity result in the data set on Mus musculus [18] is “Non-toxic”. In addition, the T/C with A2780 [19] turned out to be 52%. Moreover, the AUC in [20] came to 12300 ng·h/mL. Also, in [21], the clearance is 27 mL/min/kg. The Vd in data set [22] was 0.998 L/kg. The highest level in [23] (Cmax) was 14600 ng/mL. Also, the Tmax in data set [24] is 15 min. The compound further showed a half-life in data set [25] of 24 min. The MTD at 120 h in [9] and in [10] was less than 10 mg/kg each time. For the same compound, the concentration for half-maximal inhibition (IC50) with SK-OV-3 turned out to be 211 nM; in [26] it was 1.5 nM; with PC-3 it was 3.8 nM; in the data set on A-431 it was 6.1 nM; in the data set on HCT-116 [13], 946 nM; with HCT-116 [14], 10.9 nM. Further, the concentration for half-maximal inhibition (IC50) in the data set on MCF7 [1] was 7.4 nM; with A2780 [2], 1.6 nM; in the data set on MCF7 [27] it was 8.4 nM; in the data set on A2780 [28], 5.7 nM.
